This test can be described thus: Binding affinity to blood-brain barrier choline transporter in rat brain assessed as inhibition of [3H]choline uptake. In kind it is tissue-based. In short, it runs like this:
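In situ rat brain perfusion (Takasato method, Allen and Smith modification). Analog co-perfused at a single concentration, with brain uptake of [3H]-choline measured. Ki is the analog concentration inhibiting 50% of [3H]-choline uptake into brain, derived from the single-concentration inhibition. n = 4–6 animals. Ki values compared by ANOVA with Bonferroni multiple comparisons test.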
With `c1ccc2c[n+](CCCCCCCCCCCC[n+]3ccc4ccccc4c3)ccc2c1`, the Ki was found to be 22 µM.

Consider `c1ccc2c[n+](CCCCCCCCCC[n+]3ccc4ccccc4c3)ccc2c1`, for which the inhibition constant (Ki) amounted to 10 µM.

Regarding `Cc1ccc[n+](CCCCCCCCCCC[n+]2cccc(C)c2)c1`, the Ki is 36 µM.

On to `Cc1cc[n+](CCC#Cc2ccc(C#CCC[n+]3ccc(C)cc3)cc2)cc1`, for which the inhibitory constant (Ki) is 8.5 µM.

In the case of `CCCCCCCC[n+]1cccc([C@@H]2CCCN2C)c1`, the Ki amounted to 49 µM.

As for `c1ccc2c[n+](CCCCCC[n+]3ccc4ccccc4c3)ccc2c1`, the Ki was 29 µM.

On to `Cc1ccc[n+](CCCC#Cc2cccc(C#CCCC[n+]3cccc(C)c3)c2)c1`, for which the Ki stood at 140 µM.

Turning to `Cc1ccc[n+](CCCC#Cc2ccccc2C#CCCC[n+]2cccc(C)c2)c1`, the Ki amounted to 319 µM.

As for `Cc1ccc[n+](CCC#Cc2ccc(C#CCC[n+]3cccc(C)c3)cc2)c1`, the inhibition constant Ki is 15 µM.

Turning to `Cc1ccc[n+](CCCCCCCCC[n+]2cccc(C)c2)c1`, the inhibition constant Ki worked out at 30 µM.

As to `Cc1ccc[n+](CCCCCC[n+]2cccc(C)c2)c1`, the inhibition constant Ki stood at 26 µM.

Turning to `Cc1ccc[n+](CCCCCCCCCCCC[n+]2cccc(C)c2)c1`, the inhibition constant Ki is 36 µM.

For `Cc1ccc[n+](CCCCCCCC[n+]2cccc(C)c2)c1`, the Ki was found to be 24 µM.

Turning to `Cc1ccc[n+](CCCCCCCCCC[n+]2cccc(C)c2)c1`, the Ki was determined as 22 µM.

Turning to `Cc1cc[n+](CCC#Cc2ccc(C#CCC[n+]3ccc(C)c(C)c3)cc2)cc1C`, the Ki is 8.4 µM.

As to `C(#Cc1ccc(C#CCC[n+]2ccc3c(c2)CCCC3)cc1)CC[n+]1ccc2c(c1)CCCC2`, the inhibition constant (Ki) amounted to 5.4 µM.

For the compound `Cc1cc(C)c[n+](CCC#Cc2ccc(C#CCC[n+]3cc(C)cc(C)c3)cc2)c1`, the inhibition constant Ki amounted to 7.4 µM.

Regarding `C[N+](C)(C)CCO` [CHOLINE], the Ki was 41 µM.

For the origin of these results see ChEMBL document CHEMBL1155524, “Bis-azaaromatic quaternary ammonium salts as ligands for the blood-brain barrier choline transporter” (Bioorg Med Chem Lett, 2010).
